A selection: hits, their analogues and other compounds. The true share with any hit is near 1.3%.
PME-1 inh: PME-1 (human) inhibition. Q9Y570. recombinant PME-1, FP-Rh probe fluorescence polarization. inhibition, % at 5.9 µM. actives 0.53% (n = 320,000);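 active = inhibition above the campaign mean of all compounds plus 3 SD, cut at about 26% in these data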;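 also: competitive labeling of PME-1 active site by serine hydrolase directed probe; inhibitors block probe labeling so polarization falls and inhibition rises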
Target sequence (Q9Y570 whole entry, looked up): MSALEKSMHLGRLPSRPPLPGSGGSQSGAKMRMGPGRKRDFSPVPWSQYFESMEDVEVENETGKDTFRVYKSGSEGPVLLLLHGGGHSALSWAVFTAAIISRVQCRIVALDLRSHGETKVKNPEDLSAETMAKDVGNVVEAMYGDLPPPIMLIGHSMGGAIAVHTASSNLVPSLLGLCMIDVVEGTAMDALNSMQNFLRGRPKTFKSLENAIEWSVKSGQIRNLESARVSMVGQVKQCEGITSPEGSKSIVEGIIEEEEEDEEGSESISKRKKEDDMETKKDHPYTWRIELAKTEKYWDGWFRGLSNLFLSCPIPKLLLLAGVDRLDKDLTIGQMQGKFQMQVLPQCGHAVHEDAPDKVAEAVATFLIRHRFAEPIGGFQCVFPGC
RBBP9 inhibitor: human RBBP9 hydrolase inhibition | recombinant RBBP9, FP-Rh probe fluorescence polarization | actives 0.2% (n = 220,000) | AID 1515 | inhibition, % at 7.94 µM;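 active = inhibition above the campaign mean of all tested compounds plus 3 SD, cut at about 14% in these data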
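Material: RBBP9 protein. Amount: RBBP9 at 2.5 µM in dispensed solution, before mixing. Schedule: 30 min then 45 min, 25 °C. Medium: Tris buffer pH 8.0, NaCl, Pluronic. Measured by: fluorescence polarization. Measure: percent inhibition from mP, scaled between DMSO and no-protein wells. Replication: one well per compound.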
LYPLA1 inh: counter-screen for PME1 inhibitors: inhibitors of human LYPLA1. O75608. recombinant LYPLA1, FP-Rh probe fluorescence polarization. inhibition, % at 5.9 µM. actives 0.16% (n = 320,000). AID 2174;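 active = inhibition above the mean of all tested compounds plus 3 SD, set per campaign, cut at about 14% in these data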;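 also: inhibitors block serine hydrolase probe labeling of LYPLA1 so polarization falls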
Target sequence (O75608 whole entry, looked up): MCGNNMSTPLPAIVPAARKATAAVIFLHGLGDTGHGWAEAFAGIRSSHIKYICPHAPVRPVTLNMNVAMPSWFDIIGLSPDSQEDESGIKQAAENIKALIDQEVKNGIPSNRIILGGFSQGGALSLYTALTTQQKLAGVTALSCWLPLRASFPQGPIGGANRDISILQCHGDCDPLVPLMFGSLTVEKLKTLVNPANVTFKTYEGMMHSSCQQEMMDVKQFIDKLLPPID
Fam108B inh: counter-screen for RBBP9 inhibitors: inhibitors of mouse Fam108B | AID 1947 | inhibition, % at 9.51 µM | recombinant Fam108B, FP-Rh probe fluorescence polarization | actives 0.33% (n = 300,000);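 active = inhibition above the screen mean inhibition plus 3 SD, computed separately per campaign, cut at about 18% in these data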;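 also: inhibitors lower polarization as less probe binds the enzyme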
PAD4 FP inh: inhibitors of human PAD4. Q9UM07. recombinant PAD4, RCA probe fluorescence polarization. inhibition, % at 6.36 µM. actives 0.41% (n = 330,000). AID 485272;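 active = percent inhibition above a cutoff equal to the mean of all tested compounds plus 3 SD, cut at about 15% in these data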
LYPLA2 inh: counter-screen for PME1 inhibitors: inhibitors of human LYPLA2. AID 2177. actives 0.38% (n = 320,000). inhibition, % at 5.9 µM. recombinant LYPLA2, FP-Rh probe fluorescence polarization. O95372;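 active = inhibition above the screen-wide mean plus 3 SD, limit set per campaign, cut at about 26% in these data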
Fam108b inh conf: Fam108b (mouse) hydrolase inhibition, confirmation assay | inhibition, % at 9.51 µM | AID 1978 | actives 44% (n = 930) | recombinant Fam108b, FP-Rh probe fluorescence polarization | shares compounds with Fam108B inh;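 active = inhibition above a limit from the primary screen, the mean over all compounds plus 3 SD, cut at about 19% in these data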;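 also: inhibitors free the probe so polarization falls as inhibition rises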
Fam108b ABPP HTS: mouse ABHD17B inhibition; actives 44% (n = 260); inhibition, % at 20 µM; recombinant Fam108b, gel-based ABPP, fluorophosphonate probe; shares compounds with Fam108B inh; in the data active = inhibition above about 40%
A number is an active result.

What do the screens show for `Cn1c(=O)c(Nc2ccc(O)cc2)c2c3c(cccc31)C(=O)c1ccccc1-2`?
PME-1 inh: 36; RBBP9 inhibitor: inactive; LYPLA1 inh: inactive; Fam108B inh: 23; PAD4 FP inh: inactive; LYPLA2 inh: inactive; Fam108b inh conf: 22

Results for CN(Cc1ccccc1)S(=O)(=O)c1ccc(Cl)c(C(=O)NCCCN2CCOCC2)c1 ?
PME-1 inh: inactive; LYPLA1 inh: inactive; Fam108B inh: inactive; PAD4 FP inh: inactive; LYPLA2 inh: inactive

What do the screens show for `COc1ccc(Cl)cc1Nc1nc(-c2sc(NC(=O)c3ccco3)nc2C)cs1`?
PME-1 inh: inactive; RBBP9 inhibitor: inactive; LYPLA1 inh: inactive; Fam108B inh: 19.4; PAD4 FP inh: inactive; LYPLA2 inh: inactive; Fam108b inh conf: inactive

Results for CCOC(=O)C1CCN(C(=O)Nc2ccc3nc(-c4ccco4)c(-c4ccco4)nc3c2)CC1 ?
PME-1 inh: inactive; RBBP9 inhibitor: inactive; LYPLA1 inh: inactive; Fam108B inh: 34; PAD4 FP inh: inactive; LYPLA2 inh: inactive; Fam108b inh conf: 40; Fam108b ABPP HTS: inactive

Results for CC(C)(C)C(=O)Nc1cc(NC(=O)C(C)(C)C)cc(C(=O)Nc2c[nH]c(=O)[nH]c2=O)c1 ?
PME-1 inh: inactive; LYPLA1 inh: inactive; Fam108B inh: inactive; PAD4 FP inh: inactive; LYPLA2 inh: inactive

Results for Cc1nc(NC(=O)/C=C/c2ccc(C(C)(C)C)cc2)sc1C(=O)N(C)C ?
PME-1 inh: inactive; RBBP9 inhibitor: inactive; LYPLA1 inh: inactive; Fam108B inh: inactive; PAD4 FP inh: inactive; LYPLA2 inh: inactive

How did CC(C)c1ccc(S(=O)(=O)/N=C2/C=C(Sc3ncn[nH]3)C(=O)c3ccccc32)cc1 do in these assays?
PME-1 inh: 42; RBBP9 inhibitor: inactive; LYPLA1 inh: inactive; Fam108B inh: 58; PAD4 FP inh: 38; LYPLA2 inh: 36; Fam108b inh conf: 36

Results for COc1ccc(C=NNC(=O)c2cc(O)c(O)c(O)c2)cc1COc1ccc(C(=O)OCC(C)C)cc1 ?
Fam108b ABPP HTS: inactive

What do the screens show for `O=C(Nc1ccc(N2CCCCC2)c(Cl)c1)c1ccc(N2CCOCC2)c([N+](=O)[O-])c1`?
PME-1 inh: inactive; RBBP9 inhibitor: inactive; LYPLA1 inh: inactive; Fam108B inh: 19; PAD4 FP inh: inactive; LYPLA2 inh: inactive; Fam108b inh conf: inactive

Results for COc1cccc(/C=N/Nc2snc(SC)c2C#N)c1 ?
PME-1 inh: inactive; RBBP9 inhibitor: inactive; LYPLA1 inh: inactive; Fam108B inh: inactive; PAD4 FP inh: inactive; LYPLA2 inh: inactive

What do the screens show for `COc1cc2nc(Nc3ccc(C)c(Cl)c3)nc(N)c2cc1OC`?
PME-1 inh: 34.8; LYPLA1 inh: inactive; Fam108B inh: 22.8; PAD4 FP inh: inactive; LYPLA2 inh: inactive; Fam108b inh conf: inactive

Results for CC(C)(C)c1ccccc1NC(=S)NC1CCCCC1 ?
PME-1 inh: inactive; RBBP9 inhibitor: inactive; LYPLA1 inh: inactive; Fam108B inh: inactive; PAD4 FP inh: inactive; LYPLA2 inh: inactive

How did O=C(c1ccoc1)N1CCCC(N2CCN(c3cccc(C(F)(F)F)c3)CC2)C1 (configuration not stated) do in these assays?
PME-1 inh: inactive; LYPLA1 inh: inactive; Fam108B inh: inactive; PAD4 FP inh: inactive; LYPLA2 inh: inactive

What do the screens show for `Cc1ccc(S(=O)(=O)Nc2ccccc2C(=O)Nc2nc(-c3ccc(F)cc3)cs2)cc1`?
PME-1 inh: inactive; RBBP9 inhibitor: inactive; LYPLA1 inh: inactive; Fam108B inh: 24; PAD4 FP inh: inactive; LYPLA2 inh: inactive; Fam108b inh conf: 97; Fam108b ABPP HTS: 65

How did CCOC(=O)c1c(NC(=O)Nc2ccccc2)sc(C)c1C do in these assays?
PME-1 inh: inactive; RBBP9 inhibitor: inactive; LYPLA1 inh: inactive; Fam108B inh: 22; PAD4 FP inh: inactive; LYPLA2 inh: inactive; Fam108b inh conf: inactive

Results for COc1ccc(C2C3=C(CC(C)(C)CC3=O)Nc3c2c(=O)[nH]c(=O)n3Cc2ccccc2)cc1 (configuration not stated) ?
PME-1 inh: inactive; RBBP9 inhibitor: inactive; LYPLA1 inh: inactive; Fam108B inh: 21; PAD4 FP inh: inactive; LYPLA2 inh: inactive; Fam108b inh conf: 22

How did Cc1ccc(S(=O)(=O)N(C)CC(=O)O/N=C(\N)c2ccccn2)cc1 do in these assays?
PME-1 inh: inactive; RBBP9 inhibitor: inactive; LYPLA1 inh: inactive; Fam108B inh: inactive; PAD4 FP inh: inactive; LYPLA2 inh: inactive

How did CC(C)c1ccc(NC(=O)CN2C(=O)NC3(CCCC3)C2=O)cc1 do in these assays?
PME-1 inh: inactive; LYPLA1 inh: inactive; Fam108B inh: inactive; PAD4 FP inh: inactive; LYPLA2 inh: inactive

What do the screens show for `CCOc1ccc(N(CC(=O)NC2CCCCC2)C(=O)CCC(=O)Nc2cc(C)ccn2)cc1`?
PME-1 inh: inactive; LYPLA1 inh: inactive; Fam108B inh: inactive; PAD4 FP inh: inactive; LYPLA2 inh: inactive

How did CCCn1c(=N)n(CC(=O)c2ccc([N+](=O)[O-])cc2)c2ccccc21 do in these assays?
PME-1 inh: inactive; RBBP9 inhibitor: inactive; LYPLA1 inh: inactive; Fam108B inh: 24.2; PAD4 FP inh: inactive; LYPLA2 inh: inactive; Fam108b inh conf: inactive

Results for CCC(=O)NC(c1ccccc1Cl)c1c(O)ccc2ccccc12 (configuration not stated) ?
PME-1 inh: 47; RBBP9 inhibitor: inactive; LYPLA1 inh: inactive; Fam108B inh: 18; PAD4 FP inh: inactive; LYPLA2 inh: inactive; Fam108b inh conf: inactive

What do the screens show for `COc1ccccc1NC(=O)N1CCc2[nH]c3ccc(F)cc3c2C1`?
PME-1 inh: inactive; RBBP9 inhibitor: inactive; LYPLA1 inh: inactive; Fam108B inh: 21.5; PAD4 FP inh: inactive; LYPLA2 inh: inactive; Fam108b inh conf: inactive

How did COc1ccc(-c2c(-c3cc(OC)cc(OC)c3)n(C)c3ccc(-c4ccc(S(N)(=O)=O)cc4)cc23)cc1 do in these assays?
PME-1 inh: inactive; LYPLA1 inh: inactive; PAD4 FP inh: inactive; LYPLA2 inh: inactive

Results for CC1=NOC(=O)/C1=C/c1ccc(-c2ccc(Cl)cc2)o1 ?
PME-1 inh: inactive; RBBP9 inhibitor: inactive; LYPLA1 inh: inactive; Fam108B inh: 19; PAD4 FP inh: inactive; LYPLA2 inh: inactive; Fam108b inh conf: inactive

Results for CCOC(=O)C1=C(COC(=O)CCOc2ccccc2C)NC(=O)NC1C (configuration not stated) ?
PME-1 inh: inactive; LYPLA1 inh: inactive; Fam108B inh: inactive; PAD4 FP inh: inactive; LYPLA2 inh: inactive

Results for COc1cccc(/C=N/Nc2nc(Nc3ccc([N+](=O)[O-])cc3)nc(N3CCCC3)n2)c1O ?
PME-1 inh: inactive; RBBP9 inhibitor: inactive; LYPLA1 inh: inactive; Fam108B inh: 25; PAD4 FP inh: inactive; LYPLA2 inh: inactive; Fam108b inh conf: 31

What do the screens show for `N#C/C(=N\Nc1cccc([N+](=O)[O-])c1)C(=O)c1ccc(Br)cc1`?
PME-1 inh: 28.9; RBBP9 inhibitor: inactive; LYPLA1 inh: inactive; Fam108B inh: 26.9; PAD4 FP inh: inactive; LYPLA2 inh: inactive; Fam108b inh conf: 26.2

How did O=c1[nH]c(CN2CCN(C/C=C/c3ccccc3)CC2)nc2ccccc12 do in these assays?
PME-1 inh: inactive; RBBP9 inhibitor: inactive; LYPLA1 inh: inactive; Fam108B inh: inactive; PAD4 FP inh: inactive; LYPLA2 inh: inactive

Bioassay records from PubChem BioAssay.
